Data as given in ChEMBL document CHEMBL4364279, “Design, synthesis, in-silico and biological evaluation of novel chalcone-O-carbamate derivatives as multifunctional agents for the treatment of Alzheimer's disease” (Eur J Med Chem, 2019).
pIC50: −log10 of the molar value. Activity calls are given as the source filed them. The calls are words filed in the database; no cut-off is given here.

Key:
[1] = target: T1, Amine oxidase [flavin-containing] B (Homo sapiens, UniProt P27338); assay: biochemical; type: cell-based
T1 sequence (P27338 whole entry): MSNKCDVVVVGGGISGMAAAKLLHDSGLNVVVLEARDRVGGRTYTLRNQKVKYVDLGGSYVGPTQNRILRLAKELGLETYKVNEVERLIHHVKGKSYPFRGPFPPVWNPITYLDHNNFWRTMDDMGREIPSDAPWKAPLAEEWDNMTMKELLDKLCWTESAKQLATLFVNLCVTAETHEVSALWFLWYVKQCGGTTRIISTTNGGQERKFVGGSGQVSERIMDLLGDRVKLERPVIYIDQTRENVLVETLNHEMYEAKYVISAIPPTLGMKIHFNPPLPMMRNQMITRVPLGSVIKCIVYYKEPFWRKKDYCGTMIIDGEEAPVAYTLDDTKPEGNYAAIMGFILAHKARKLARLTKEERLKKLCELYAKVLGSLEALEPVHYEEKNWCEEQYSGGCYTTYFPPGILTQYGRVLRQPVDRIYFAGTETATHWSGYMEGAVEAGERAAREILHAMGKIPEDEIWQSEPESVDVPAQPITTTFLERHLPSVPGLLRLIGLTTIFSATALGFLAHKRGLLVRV

[2] = target: T2, Amine oxidase [flavin-containing] A (Homo sapiens, UniProt P21397); assay: Inhibition of recombinant human MAO-A expressed in baculovirus infected BTI insect cells at 12.5 uM using kynuramine as substrate measured after 30 mins by fluorescence based assay relative to control; settings: 0.5 h
T2 sequence (P21397 whole entry): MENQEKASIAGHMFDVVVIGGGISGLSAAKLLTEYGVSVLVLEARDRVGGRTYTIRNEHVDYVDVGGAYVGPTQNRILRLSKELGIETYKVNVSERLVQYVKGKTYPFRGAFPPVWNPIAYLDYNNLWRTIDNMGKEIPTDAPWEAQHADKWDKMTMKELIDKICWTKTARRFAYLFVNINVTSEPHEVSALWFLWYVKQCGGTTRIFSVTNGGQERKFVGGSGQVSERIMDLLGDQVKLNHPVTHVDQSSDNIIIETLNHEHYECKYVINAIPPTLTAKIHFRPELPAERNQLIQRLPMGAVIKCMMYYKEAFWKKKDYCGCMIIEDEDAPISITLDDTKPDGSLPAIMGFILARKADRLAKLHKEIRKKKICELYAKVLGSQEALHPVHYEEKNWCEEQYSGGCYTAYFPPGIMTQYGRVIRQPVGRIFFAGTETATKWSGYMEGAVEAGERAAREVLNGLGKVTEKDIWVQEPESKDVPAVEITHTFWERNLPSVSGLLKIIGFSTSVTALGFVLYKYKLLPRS

Cholinesterase = Cholinesterase (Equus caballus, UniProt P81908); assay: Inhibition of equine serum BuChE using S-butyrylthiocholine iodide as susbtrate preincubated for 6 mins followed by substrate addition measured up to 3 mins by Ellman's method
Sequence of Cholinesterase (P81908 whole entry): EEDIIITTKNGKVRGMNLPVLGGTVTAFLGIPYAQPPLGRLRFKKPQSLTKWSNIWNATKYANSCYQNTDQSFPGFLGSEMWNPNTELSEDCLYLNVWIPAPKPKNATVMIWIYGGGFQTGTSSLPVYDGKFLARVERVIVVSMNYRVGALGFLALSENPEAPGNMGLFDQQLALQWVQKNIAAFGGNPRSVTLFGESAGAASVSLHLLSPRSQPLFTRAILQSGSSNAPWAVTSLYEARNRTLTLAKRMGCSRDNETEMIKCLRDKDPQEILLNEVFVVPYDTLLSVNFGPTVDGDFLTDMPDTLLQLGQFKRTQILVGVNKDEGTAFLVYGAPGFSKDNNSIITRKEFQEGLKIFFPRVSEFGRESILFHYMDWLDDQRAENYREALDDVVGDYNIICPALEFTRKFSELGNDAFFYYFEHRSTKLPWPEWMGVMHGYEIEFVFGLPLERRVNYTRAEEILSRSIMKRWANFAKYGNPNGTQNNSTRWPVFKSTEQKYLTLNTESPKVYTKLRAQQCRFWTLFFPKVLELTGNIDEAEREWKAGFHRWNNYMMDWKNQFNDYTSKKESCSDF

[3] = target: Acetylcholinesterase (AChE) (Electrophorus electricus, UniProt O42275); assay: Inhibition of electric eel AChE at 25 uM using acetylthiocholine iodide as substrate incubated for 15 mins by Ellman's method relative to control; settings: electric eel acetylcholinesterase (isolated enzyme), probe acetylthiocholine iodide
Sequence of Acetylcholinesterase (AChE) (O42275 whole entry): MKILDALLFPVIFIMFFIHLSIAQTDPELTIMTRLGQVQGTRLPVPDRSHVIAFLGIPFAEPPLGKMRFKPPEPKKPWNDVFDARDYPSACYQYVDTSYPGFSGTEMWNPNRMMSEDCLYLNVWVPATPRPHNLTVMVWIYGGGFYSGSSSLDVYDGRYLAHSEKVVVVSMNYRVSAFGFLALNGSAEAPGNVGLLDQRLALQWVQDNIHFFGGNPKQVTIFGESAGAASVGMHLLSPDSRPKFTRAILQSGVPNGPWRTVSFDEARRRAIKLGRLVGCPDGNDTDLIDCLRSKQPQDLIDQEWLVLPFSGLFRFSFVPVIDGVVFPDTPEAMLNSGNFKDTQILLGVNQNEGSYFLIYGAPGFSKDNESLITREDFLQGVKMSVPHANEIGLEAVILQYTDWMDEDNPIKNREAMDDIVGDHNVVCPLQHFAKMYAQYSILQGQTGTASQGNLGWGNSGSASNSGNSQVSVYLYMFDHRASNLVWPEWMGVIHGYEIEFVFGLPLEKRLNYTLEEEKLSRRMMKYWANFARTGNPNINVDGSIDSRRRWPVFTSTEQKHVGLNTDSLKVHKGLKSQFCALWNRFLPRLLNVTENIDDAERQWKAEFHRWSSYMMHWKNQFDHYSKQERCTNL

[4] = Antioxidant activity assessed as trolox equivalents of AAPH radical scavenging activity preincubated for 15 mins followed by AAPH addition and measured every minute for 90 mins by ORAC-FL assay; type: functional
[5] = target: Amyloid-beta precursor protein (Homo sapiens) (UniProt P05067); assay: Inhibition of self-induced amyloid beta (1 to 42) (unknown origin) aggregation at 25 uM after 24 hrs by thioflavin-T based fluorescence assay relative to control
Sequence of Amyloid-beta precursor protein (Homo sapiens) (P05067 whole entry): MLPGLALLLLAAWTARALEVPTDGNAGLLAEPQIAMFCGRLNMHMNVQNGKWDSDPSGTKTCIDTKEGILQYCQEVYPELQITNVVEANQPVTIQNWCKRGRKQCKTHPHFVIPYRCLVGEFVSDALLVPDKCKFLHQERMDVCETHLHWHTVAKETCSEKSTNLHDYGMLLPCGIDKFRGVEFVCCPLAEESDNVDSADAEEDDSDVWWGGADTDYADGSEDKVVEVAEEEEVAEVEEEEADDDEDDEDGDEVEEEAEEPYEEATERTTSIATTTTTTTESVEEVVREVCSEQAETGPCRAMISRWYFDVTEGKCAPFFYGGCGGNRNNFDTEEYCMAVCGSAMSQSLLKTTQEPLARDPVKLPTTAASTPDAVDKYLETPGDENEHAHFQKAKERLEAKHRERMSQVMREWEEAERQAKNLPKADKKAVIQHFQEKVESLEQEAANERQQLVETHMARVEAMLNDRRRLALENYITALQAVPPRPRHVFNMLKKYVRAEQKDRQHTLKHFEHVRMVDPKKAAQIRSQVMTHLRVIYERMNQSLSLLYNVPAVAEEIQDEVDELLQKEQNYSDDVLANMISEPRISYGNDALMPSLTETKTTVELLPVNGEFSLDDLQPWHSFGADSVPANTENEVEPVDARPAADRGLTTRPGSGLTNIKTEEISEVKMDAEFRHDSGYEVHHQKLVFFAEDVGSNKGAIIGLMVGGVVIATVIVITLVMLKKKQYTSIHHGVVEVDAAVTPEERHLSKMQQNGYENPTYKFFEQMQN

[6] = target: Cholinesterase (Equus caballus) (UniProt P81908); assay: Inhibition of equine serum BuChE at 25 uM using S-butyrylthiocholine iodide as susbtrate preincubated for 6 mins followed by substrate addition measured up to 3 mins by Ellman's method
Sequence of Cholinesterase (Equus caballus) (P81908 whole entry): as the sequence (P81908 whole entry) above

[7] = target: Cholinesterase (Equus caballus) (UniProt P81908); assay: Reversible inhibition of equine serum BuChE assessed as enzyme activity at 0.1 times IC50 using butyrylthiocholine iodide as substrate measured at 120 mins by Ellman's method relative to control; design: scale not given: the % may be the effect or the level left
Summary of the method: (§1)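 Reversibility tested by recovery of equine serum BuChE activity after dilution of inhibitor, with activity monitored over time up to 240 min by the Ellman method (DTNB read at 412 nm). Activity expressed relative to untreated control. Three independent experiments.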

[8] = target: Cholinesterase (Equus caballus) (UniProt P81908); assay: Reversible inhibition of equine serum BuChE assessed as enzyme activity at IC50 using butyrylthiocholine iodide as substrate by Ellman's method relative to control; design: scale not given: the % may be the effect or the level left
[9] = target: Cholinesterase (Equus caballus) (UniProt P81908); assay: Reversible inhibition of equine serum BuChE assessed as enzyme activity at 0.1 times IC50 using butyrylthiocholine iodide as substrate by Ellman's method relative to control; design: scale not given: the % may be the effect or the level left
Summary of the method: as §1

PC-12 [10] = assay: Neuroprotective activity against H2O2-induced cell death in rat PC12 cells assessed as cell viability at 1 uM pretreated for 2 hrs followed by H2O2 addition measured after 30 mins by MTT assay (reference value: 49.6%); type: functional; settings: read-out: Activity
[11] = Metal chelating activity of the compound assessed as formation of Fe2+-compound complex at 37.5 uM after 30 mins by UV-vis absorption spectra analysis
Summary of the method: (§2)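 Metal binding examined by plate-reader absorbance scan using CuCl2, ZnCl2, AlCl3, FeSO4, CuCl and Fe(NO3)3 as metal sources.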

[12] = Metal chelating activity of the compound assessed as formation of Al3+-compound complex at 37.5 uM after 30 mins by UV-vis absorption spectra analysis
Summary of the method: as §2

PC-12 [13] = assay: Neuroprotective activity against H2O2-induced cell death in rat PC12 cells assessed as cell viability at 10 uM pretreated for 2 hrs followed by H2O2 addition measured after 30 mins by MTT assay (reference value: 49.6%); type: functional; settings: read-out: Activity
[14] = Metal chelating activity of the compound assessed as formation of Cu2+-compound complex at 37.5 uM after 30 mins by UV-vis absorption spectra analysis
Summary of the method: as §2

[15] = Metal chelating activity of the compound assessed as formation of Zn2+-compound complex at 37.5 uM after 30 mins by UV-vis absorption spectra analysis
Summary of the method: as §2

in vitro = settings: PAMPA, pH 7.4
[16] = Disaggregation of Cu2+ induced preformed fibrils of amyloid beta (1 to 42) (unknown origin) at 25 uM preincubated with Cu2+ for 24 hrs followed by compound addition and measured after 24 hrs by thioflavin-T based fluorescence assay relative to control
Summary of the method: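 Aβ1-42 (25 µM) and Cu2+ (25 µM) preincubated at 37 °C for 24 h, then compound (25 µM) added and incubated a further 24 h at 37 °C. ThT (5 µM in 50 mM glycine-NaOH, pH 8.5) added; fluorescence at ex 446/em 490 nm, background subtracted, % vs no-compound control. Three independent experiments.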

[17] = Inhibition of Cu2+-induced amyloid beta (1 to 42 residues) (unknown origin) aggregation at 25 uM after 24 hrs by thioflavin-T based fluorescence assay relative to control
Summary of the method: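 Aβ1-42 (25 µM) and Cu2+ (25 µM) incubated at 37 °C for 24 h with or without compound (25 µM). ThT (5 µM in 50 mM glycine-NaOH, pH 8.5) then added; fluorescence read at ex 446/em 490 nm. Inhibition = (1−IFi/IFc)×100 after background subtraction. Three independent experiments.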

Mus musculus [18] = assay: Reversal of scopolamine-induced memory cognitive memory impairment in Kunming mouse assessed as change in spontaneous alteration behavior at 6 mg/kg, ig pretreated for 30 mins followed by scopolamine challenge and after 30 mins by Y-maze test (reference value: 45.6%); type: functional
Mus musculus [19] = assay: Effect on total arm entries in Kunming mouse model of scopolamine-induced cognitive impairment in at 6 mg/kg, ig pretreated for 30 min followed by scopolamine challenge and measured after 30 mins by Y-maze test; type: ADME, organism-based; settings: in vivo, po, 0.5 h

Row | Compound | pIC50 [1] | inhibition at 12.5 µM [2] | pIC50 (Cholinesterase) | inhibition at 0.25 h, 25 µM [3] | Activity [4] | inhibition [5] | other results
1 | CCN(CC)C(=O)Oc1cccc(/C=C/C(=O)c2ccccc2O)c1 | 5.74 | 38.1% | 5.32 | 16.9% | 1.3 µMequiv/µM |  | 
2 | O=C(/C=C/c1cccc(O)c1)c1ccccc1O | 5.96 | 28.1% |  | 23.3% | 2.6 µMequiv/µM | 70.6% | inhibition [6]: 28.9%
3 | CON(C)C(=O)Oc1cccc(/C=C/C(=O)c2ccccc2O)c1 | 5.59 | 33.8% | 5.49 | 30.4% | 1.2 µMequiv/µM | 61.4% | 
4 | O=C(/C=C/c1cccc(OC(=O)N(c2ccccc2)c2ccccc2)c1)c1ccccc1OC(=O)N(c1ccccc1)c1ccccc1 | 5.20 | 18.2% | 4.37 | 27.1% | 0.33 µMequiv/µM |  | 
5 | COc1cc2c(cc1OC)C(=O)C(CC1CCN(Cc3ccccc3)CC1)C2 (stereo unspecified) |  |  |  |  |  |  | Activity [7]: 104%; Activity [8]: 54.1%
6 | O=C(/C=C/c1cccc(OC(=O)N2CCOCC2)c1)c1ccccc1O | 5.51 | 17.4% | 5.29 | 24.3% | 1.2 µMequiv/µM |  | 
7 | CCN(C)C(=O)Oc1cccc(/C=C/C(=O)c2ccccc2OC(=O)N(C)CC)c1 | 5.43 | 28.4% | 5.92 | 35.4% | 0.35 µMequiv/µM | 53.1% | Activity [9]: 50.7%; viability at 1 µM (PC-12 [10]): 53.7%; Activity [7]: 70.9%; Activity [8]: 49.7%; Activity [11]: inactive; Activity [12]: inactive; viability at 10 µM (PC-12 [13]): 63.2%; Activity [14]: inactive; Activity [15]: inactive; Papp at 100 ug/ml (in vitro): 23.1 ×10⁻⁶ cm/s
8 | O=C(/C=C/c1cccc(OC(=O)N2CCOCC2)c1)c1ccccc1OC(=O)N1CCOCC1 | 5.28 | 20.9% | 5.70 | 20.8% | 0.32 µMequiv/µM | 49.2% | 
9 | O=C(/C=C/c1cccc(OC(=O)N(c2ccccc2)c2ccccc2)c1)c1ccccc1O | 5.31 | 18.2% | 4.25 | 18.9% | 1.1 µMequiv/µM |  | 
10 | CON(C)C(=O)Oc1cccc(/C=C/C(=O)c2ccccc2OC(=O)N(C)OC)c1 | 5.34 | 10.3% | 5.82 | 45.4% | 0.32 µMequiv/µM | 49.9% | 
11 | CN(C)C(=O)Oc1cccc(/C=C/C(=O)c2ccccc2OC(=O)N(C)C)c1 | 5.54 | 18.9% | 5.35 | 11.7% | 0.32 µMequiv/µM |  | 
12 | CCN(CC)C(=O)Oc1cccc(/C=C/C(=O)c2ccccc2OC(=O)N(CC)CC)c1 | 5.48 | 21.1% | 5.51 | 21.9% | 0.31 µMequiv/µM | 51.5% | 
13 | COc1cc(/C=C/C(=O)CC(=O)/C=C/c2ccc(O)c(OC)c2)ccc1O |  |  |  |  |  |  | Activity [16]: 58.2%; inhibition [17]: 73.4%
14 | CCN(C)C(=O)Oc1cccc([C@H](C)N(C)C)c1 [RIVASTIGMINE] |  |  |  |  |  |  | Activity [9]: 46.9%; Activity (Mus musculus [18]): 65.3%; Activity [7]: 71.6%; Activity [8]: 49.8%; Activity (Mus musculus [19]): Non-Toxic
15 | CN(C)C(=O)Oc1cccc(/C=C/C(=O)c2ccccc2O)c1 | 6.10 | 19.9% | 5.60 | 28.8% | 1.1 µMequiv/µM | 60.2% | 
